# Measured values of several laboratories.
# Compare with care: the assays were run in different laboratories.
# Target: Dual specificity mitogen-activated protein kinase kinase 2 (MAP2K2, Homo sapiens, UniProt P36507)
Structure (SMILES),test,setting,measurement,value
CCCOc1ccc([C@H]2[C@H](C(=O)O)[C@@H](c3ccc4c(c3)OCO4)CN2CC(=O)Nc2c(CC)cccc2CC)cc1,"cell-free assay, competition with immobilised ligand",1 µM,remaining binding,62%
Cn1c2c(Cl)c(Cl)ccc2c2cc(N)[nH]c(=O)c21,"thermal stability, DSF",10 µM,ΔTm,-0.1 °C
CN([C@@H]1CCc2c(CC(=O)O)c3cc(S(C)(=O)=O)ccc3n2C1)S(=O)(=O)c1ccc(F)cc1,"cell-free assay, competition with immobilised ligand",1 µM,remaining binding,95%
CCN(CC)CCNC(=O)c1c(C)[nH]c(/C=C2\C(=O)Nc3ccc(F)cc32)c1C,cell-free assay,0.5 µM,remaining signal,25.4%
FC(F)c1nc2ccccc2n1-c1nc(N2CCOCC2)nc(N2CCOCC2)n1,"enzyme activity, inhibitor",10 µM,remaining activity,95%
Cn1c2c(c3ccc(Cl)c(Cl)c31)C(C#N)C1(CCOCC1)NC2=O (centres unmarked),"thermal stability, DSF",10 µM,ΔTm,-0.4 °C
COc1cc(/C=C/C(=O)CC(=O)/C=C/c2ccc(O)c(OC)c2)ccc1O,"enzyme activity, inhibitor",1 µM,activity vs control,91%
Cn1c(=O)n(-c2ccc(C(C)(C)C#N)cc2)c2c3cc(-c4cnc5ccccc5c4)ccc3ncc21,"enzyme activity, inhibitor",10 µM,remaining activity,86%
N#CCCc1ccc2c(c1)-c1[nH]c3ccc([N+](=O)[O-])cc3c1CC(=O)N2,cell-free assay,0.5 µM,remaining signal,90.3%
CCN1CCC2(CC1)NC(=O)c1c(c3ccc(Cl)c(Cl)c3n1C)C2C#N (racemic),"thermal stability, DSF",10 µM,ΔTm,-0.1 °C
Nc1cnc(N2CCc3cc(S(=O)(=O)Nc4c(F)cc(Cl)cc4F)cc(N4CCCC4=O)c32)nc1,"cell-free assay, competition with immobilised ligand",1 µM,remaining binding,92%
FC(F)(F)Oc1cccc(-c2cnc3ccc(-c4ccncc4)nn23)c1,"enzyme activity, inhibitor, radiometric",1 µM,activity vs control,84%
COc1cc(Nc2cnc(C#N)c(O[C@H](C)CN(C)C)n2)ncc1-c1cnn(C)c1,"enzyme activity, inhibitor, radiometric",1 µM,remaining activity,76%
Cn1c2c(c3ccc(Cl)c(Cl)c31)C(C#N)C1(CCNCC1)NC2=O (racemic),"thermal stability, DSF",10 µM,ΔTm,-0.4 °C
COc1cc(-c2cc(-c3ccc(N4CCNCC4)cc3)cnc2C)cc(OC)c1OC,"enzyme activity, inhibitor",1 µM,inhibition,8%
CC(C)(O)[C@H]1CC[C@H](Nc2ccc3ncc(-c4cccc(C(F)(F)F)c4)n3n2)CC1,"enzyme activity, inhibitor",1 µM,remaining activity,101%
CN(C(=O)c1ccccc1)c1cc(N(C)c2ccc3c(c2)CCc2ccc(C(=O)NCCN4CCOCC4)cc2C3=O)ccc1F,"cell-free assay, competition with immobilised ligand",1 µM,remaining binding,100%
Nc1ncnc2occ(-c3ccc(NC(=O)Nc4cc(C(F)(F)F)ccc4F)cc3)c12,"cell-free assay, inhibitor",20 µM,remaining signal,7.1%
CC(C)(C)c1nc(-c2cccc(NS(=O)(=O)c3c(F)cccc3F)c2F)c(-c2ccnc(N)n2)s1,"enzyme activity, inhibitor, radiometric",1 µM,remaining activity,91%
Nc1c(C(=O)NCc2ccc(C(=O)NCCCC3CCCCC3)cc2)cnn1-c1ccccc1,"cell-free assay, competition with immobilised ligand",0.1 µM,remaining binding,100%
Cc1sc(C(=O)NC2COC2)cc1-n1cc(NC(=O)Nc2c(F)cccc2Cl)cn1,"enzyme activity, inhibitor",10 µM,remaining activity,99.5%
O=C(CSc1nc2nccnc2c(=O)n1CCc1ccccc1)Nc1nccs1,"enzyme activity, inhibitor",10 µM,inhibition,-3%
CN1CCN(c2cnc3c(C4CCN(C(=O)c5ccc(OC(F)(F)F)cc5N)CC4)ncnc3c2)CC1,"cell-free assay, competition with immobilised ligand",1 µM,remaining binding,100%
O=C1NC(=O)c2cc(Nc3ccc(F)cc3)c(Nc3ccc(F)cc3)cc21,cell-free assay,0.5 µM,remaining signal,89.5%
O=C(Nc1cnn(-c2csc(C(=O)NC3COC3)c2)c1)Nc1ccccc1Cl,"enzyme activity, inhibitor",5 µM,remaining activity,92.2%
COc1cc2ncnc(Nc3ccc(Oc4ccccc4)c(C)c3C)c2cc1OC,"enzyme activity, inhibitor",1 µM,inhibition,-7%
CNC(=O)c1ccc(Nc2ncc(C(F)(F)F)c(NCc3nccnc3N(C)S(C)(=O)=O)n2)cc1,"cell-free assay, competition with immobilised ligand",0.1 µM,remaining binding,100%
CCC1(CC)NC(=O)c2c(c3ccc(Cl)c(Cl)c3n2C)C1C#N (centres unmarked),"thermal stability, DSF",10 µM,ΔTm,-0.4 °C
CCc1ccccc1C(=O)Nc1n[nH]c2c(C)c(F)c(C3C(C#N)=C(C)N(C)C(C)=C3C#N)cc12,"cell-free assay, competition with immobilised ligand",1 µM,remaining binding,100%
CN1CC(Oc2cnc(C#N)cc2-c2ccn3nc(NC(=O)C4CC4)cc3c2)C1,"enzyme activity, inhibitor",1 µM,inhibition,14%
Cc1ccc(NC(=O)c2ccc(CN3CCN(C)CC3)cc2)cc1Nc1nc(-c2cccnc2)cs1,cell-free assay,0.5 µM,remaining signal,114%
Cn1c2c(c3ccccc31)C(C#N)C(C)(C)NC2=O (centres unmarked),"thermal stability, DSF",10 µM,ΔTm,-0.1 °C
